Experiments:
[1] = species on record: Rattus norvegicus; assay: Antioxidant potency of compound was assessed for their ability to inhibit [Fe2+] induced lipid peroxidation in rat brain microsomes; format: functional
[2] = target: T1, Nitric oxide synthase 1 (Rattus norvegicus, UniProt P29476); assay: Inhibitory concentration tested against neuronal nitric oxide synthase (nNOS ) from rat cerebellum; format: tissue-based
[3] = target: T2, Nitric oxide synthase 3 (Bos taurus) (UniProt P29473); assay: Selectivity ratio for inhibition of Endothelial Nitric oxide synthase to that of Neuronal Nitric oxide synthase in rat
T2 sequence (whole entry): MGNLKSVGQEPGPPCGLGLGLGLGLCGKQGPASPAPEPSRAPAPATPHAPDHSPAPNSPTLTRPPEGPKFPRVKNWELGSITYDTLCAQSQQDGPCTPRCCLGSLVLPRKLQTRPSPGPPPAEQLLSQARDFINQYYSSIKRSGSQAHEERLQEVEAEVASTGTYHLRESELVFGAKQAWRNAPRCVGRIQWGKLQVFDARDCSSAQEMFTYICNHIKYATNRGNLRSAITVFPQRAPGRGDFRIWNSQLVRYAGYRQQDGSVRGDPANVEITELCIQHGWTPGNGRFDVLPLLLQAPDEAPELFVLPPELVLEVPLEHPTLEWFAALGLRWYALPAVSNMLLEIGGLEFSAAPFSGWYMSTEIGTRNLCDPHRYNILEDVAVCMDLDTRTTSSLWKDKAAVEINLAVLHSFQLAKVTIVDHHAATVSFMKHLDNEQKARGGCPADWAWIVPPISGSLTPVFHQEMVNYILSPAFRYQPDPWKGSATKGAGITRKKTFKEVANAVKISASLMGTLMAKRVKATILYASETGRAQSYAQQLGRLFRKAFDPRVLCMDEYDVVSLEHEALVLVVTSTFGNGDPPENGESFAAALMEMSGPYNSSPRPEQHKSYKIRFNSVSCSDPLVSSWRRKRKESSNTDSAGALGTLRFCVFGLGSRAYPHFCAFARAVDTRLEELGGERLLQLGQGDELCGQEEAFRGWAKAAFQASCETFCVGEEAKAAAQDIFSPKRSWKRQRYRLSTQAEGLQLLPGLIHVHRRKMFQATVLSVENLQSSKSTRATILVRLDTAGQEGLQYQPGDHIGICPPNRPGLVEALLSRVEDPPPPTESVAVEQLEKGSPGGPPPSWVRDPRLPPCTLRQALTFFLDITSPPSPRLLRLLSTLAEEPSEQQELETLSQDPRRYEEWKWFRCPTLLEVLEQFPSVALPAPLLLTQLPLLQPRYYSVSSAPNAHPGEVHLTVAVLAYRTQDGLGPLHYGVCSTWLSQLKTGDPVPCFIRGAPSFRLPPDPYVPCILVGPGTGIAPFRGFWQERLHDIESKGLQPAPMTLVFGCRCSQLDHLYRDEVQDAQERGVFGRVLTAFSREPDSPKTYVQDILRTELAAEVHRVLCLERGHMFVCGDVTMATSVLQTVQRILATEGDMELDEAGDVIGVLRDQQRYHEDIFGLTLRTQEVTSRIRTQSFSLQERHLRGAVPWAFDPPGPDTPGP
Method in brief: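 Ratio of inhibitory activity on the two constitutive NOS isoforms, eNOS and nNOS. Inhibition on each isoform was measured as the effect on NOS conversion of [3H]L-arginine to [3H]L-citrulline.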

[4] = target: T3, Nitric oxide synthase 3 (Bos taurus, UniProt P29473); assay: Inhibitory concentration tested against bovine endothelial nitric oxide synthase (eNOS)
T3 sequence (P29473 whole entry): T2 sequence (whole entry)
Method in brief: (§1)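 NOS activity measured as enzymatic conversion of [3H]L-arginine into [3H]L-citrulline; inhibition taken as the reduction of this conversion. Both constitutive isoforms (neuronal and endothelial) were assayed, and the nNOS/eNOS selectivity was calculated from the two results.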

[5] = species on record: Rattus norvegicus; assay: Antioxidant potency of compound was assessed for their ability to inhibit [Fe2+] induced lipid peroxidation in rat brain microsomes; Not active; format: functional
[6] = target: T1, Nitric oxide synthase 1; assay: Inhibitory concentration tested against neuronal nitric oxide synthase (nNOS ) from rat cerebellum; Not active; format: tissue-based; method in brief: as §1
[7] = target: T3, Nitric oxide synthase 3; assay: Inhibitory concentration tested against bovine endothelial nitric oxide synthase (eNOS); Not active; method in brief: as §1

T1 sequence (P29476 whole entry): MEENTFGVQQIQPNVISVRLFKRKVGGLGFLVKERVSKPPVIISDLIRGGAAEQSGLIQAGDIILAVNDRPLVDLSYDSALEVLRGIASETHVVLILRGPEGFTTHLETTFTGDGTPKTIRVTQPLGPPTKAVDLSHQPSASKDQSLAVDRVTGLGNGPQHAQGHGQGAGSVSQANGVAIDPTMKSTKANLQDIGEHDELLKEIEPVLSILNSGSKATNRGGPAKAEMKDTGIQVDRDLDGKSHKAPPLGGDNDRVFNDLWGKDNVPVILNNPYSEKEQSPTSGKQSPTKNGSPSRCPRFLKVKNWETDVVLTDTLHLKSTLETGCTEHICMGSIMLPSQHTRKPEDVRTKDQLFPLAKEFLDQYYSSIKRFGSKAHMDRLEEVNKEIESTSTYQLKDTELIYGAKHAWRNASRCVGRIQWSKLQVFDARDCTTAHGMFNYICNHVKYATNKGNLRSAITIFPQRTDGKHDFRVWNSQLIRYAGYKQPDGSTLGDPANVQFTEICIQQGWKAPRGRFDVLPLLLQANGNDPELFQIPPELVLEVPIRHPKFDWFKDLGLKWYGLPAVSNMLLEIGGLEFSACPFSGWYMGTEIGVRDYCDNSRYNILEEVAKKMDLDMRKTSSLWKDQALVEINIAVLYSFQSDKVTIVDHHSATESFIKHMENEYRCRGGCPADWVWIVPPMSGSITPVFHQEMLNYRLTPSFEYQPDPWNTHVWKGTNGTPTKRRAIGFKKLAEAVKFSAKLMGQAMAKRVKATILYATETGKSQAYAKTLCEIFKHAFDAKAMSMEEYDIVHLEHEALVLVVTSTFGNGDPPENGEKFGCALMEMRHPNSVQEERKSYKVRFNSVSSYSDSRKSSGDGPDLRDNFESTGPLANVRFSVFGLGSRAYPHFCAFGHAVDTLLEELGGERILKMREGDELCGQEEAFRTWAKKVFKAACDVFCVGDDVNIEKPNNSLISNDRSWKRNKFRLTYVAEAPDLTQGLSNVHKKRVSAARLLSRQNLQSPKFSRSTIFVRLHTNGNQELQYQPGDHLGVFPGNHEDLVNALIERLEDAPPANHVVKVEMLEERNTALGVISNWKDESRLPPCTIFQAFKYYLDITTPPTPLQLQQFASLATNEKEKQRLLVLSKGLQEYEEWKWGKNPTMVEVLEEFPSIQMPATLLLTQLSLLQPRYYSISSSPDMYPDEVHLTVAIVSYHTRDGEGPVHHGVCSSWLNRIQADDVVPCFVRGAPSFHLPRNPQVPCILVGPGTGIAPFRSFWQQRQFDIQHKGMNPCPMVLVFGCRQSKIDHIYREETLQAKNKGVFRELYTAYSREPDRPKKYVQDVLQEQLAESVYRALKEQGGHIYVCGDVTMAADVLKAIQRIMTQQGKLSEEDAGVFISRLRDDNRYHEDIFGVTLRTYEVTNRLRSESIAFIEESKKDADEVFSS

Row | IC50 [1] [nM] | IC50 [2] [nM] | Selectivity ratio [3] | IC50 [4] [µM] | IC50 [6] | IC50 [7] | Structure (SMILES) | IC50 [5]
1 | 400 | 120 | 67.5 | 8.1 |  |  | CC(C)c1cc(CCCNCc2cccc(NC(=N)c3cccs3)c2)cc(C(C)C)c1O | 
2 |  | 2200 | 6.3 | 13.9 |  |  | N=C(Nc1ccccc1)c1cccs1 | 
3 | 2400 |  | 11.1 |  |  |  | CC(C)(C)c1cc(CCNCc2cccc(NC(=N)c3cccs3)c2)cc(C(C)(C)C)c1O | 
4 |  | 50 | 484 | 24.2 |  |  | N=C(Nc1cccc(CN)c1)c1cccs1 | 
5 | 4900 | 1600 | 9.8 | 15.7 |  |  | CC(C)(C)c1cc(CNCc2cccc(NC(=N)c3cccs3)c2)cc(C(C)(C)C)c1O | 
6 | 400 | 470 | 10.4 | 4.9 |  |  | CC(C)(C)c1cc(CCCNCc2cccc(NC(=N)c3cccs3)c2)cc(C(C)(C)C)c1O | 

The remaining lines, values behind:

Row | Structure (SMILES) | IC50 [1] [nM] | IC50 [2] [nM] | Selectivity ratio [3] | IC50 [4] [µM] | IC50 [6] | IC50 [7] | IC50 [5]
7 | Cl.Cl.Cl.N=C(Nc1ccc(CCNCc2cccc(Cl)c2)cc1)c1cccs1 |  | 120 | 60 | 7.2 |  |  | Not Active
8 | Cc1cc(C(C)(C)C)c(O)c(C(C)(C)C)c1 [BUTYLATED HYDROXYTOLUENE] | 32500 |  |  |  | Not Active | Not Active | 
9 | N=C(Nc1ccc(CCN)cc1)c1cccs1 |  | 80 | 312 | 25 |  |  | 
10 | CC(C)(C)c1cc(CCNCc2cccc(N=C(N)c3cccs3)c2)cc(C(C)(C)C)c1O |  | 1400 |  | 15.5 |  |  | 
11 | N=C(Nc1ccc(CN)cc1)c1cccs1 |  | 200 | 195 | 37.1 |  |  | 
12 | N/C(=N/c1ccc(N)cc1)c1cccs1 |  | 18000 | > 5.5 | > 100 |  |  | 

— ChEMBL document CHEMBL1136261, “Novel inhibitors of neuronal nitric oxide synthase with potent antioxidant properties” (Bioorg Med Chem Lett, 2003)
